Test results from ChEMBL document CHEMBL1138589, “Development of novel aminoglycoside (NB54) with reduced toxicity and enhanced suppression of disease-causing premature stop mutations” (J Med Chem, 2009).
Values after ≈ are worked out from the molar mass of the structure shown.

Experiments:
Ribosomal RNA A-site [1] = test: Binding affinity to human cytoplasmic ribosomal RNA A-site; type: nucleic-acid assay
Procedure, shortened: (§1)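 UV melting of RNA A-site model oligonucleotide, 2 µM in strand, drug 0 to 10 µM, in 10 mM EPPS (pH 7.0), 10 mM NaCl. RNA preheated 85 °C 5 min and slowly cooled. Absorbance read at 274 nm, 1 cm path, 0.5 °C steps with 1.5 min equilibration per step; ΔTm derived.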

Nucleic Acid [2] = test: Suppression of CFTR G542X nonsense mutant cDNA translation in TNT rabbit reticulocyte lysate transcription translation system at 25 to 100 uM at 30 degC after 90 mins by luciferase reporter gene assay
Procedure, shortened: (§2)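 A dual luciferase reporter plasmid carrying the nonsense-mutation context was used. Luciferase activities were read with a dual luciferase assay kit after incubation, and readthrough was calculated by a previously described method. Translation inhibition was monitored as the ratio of Renilla luciferase activity with versus without aminoglycoside.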

Nucleic Acid [3] = test: Suppression of CFTR W1282X nonsense mutant cDNA translation in TNT rabbit reticulocyte lysate transcription translation system at 25 to 100 uM at 30 degC after 90 mins by luciferase reporter gene assay; procedure, shortened: as §2
Nucleic Acid [4] = test: Suppression of Dystrophin R3381X nonsense mutant cDNA translation in TNT rabbit reticulocyte lysate transcription translation system at 25 to 100 uM at 30 degC after 90 mins by luciferase reporter gene assay; procedure, shortened: as §2
Nucleic Acid [5] = test: Suppression of IDUA Q70X nonsense mutant cDNA translation in TNT rabbit reticulocyte lysate transcription translation system at 25 to 100 uM at 30 degC after 90 mins by luciferase reporter gene assay; procedure, shortened: as §2
Nucleic Acid [6] = test: Suppression of PCDH15 R3X nonsense mutant cDNA translation in TNT rabbit reticulocyte lysate transcription translation system at 25 to 100 uM at 30 degC after 90 mins by luciferase reporter gene assay; procedure, shortened: as §2
[7] = (§3) Toxicity against HEK293 cells; type: cell-based; details: human, HEK293 cells; read-out: LC50 (the source's name)
[8] = Toxicity against african green monkey COS7 cells; type: cell-based, COS-7; details: chlorocebus aethiops, read-out: LC50 (the source's name)
[9] = (§4) Toxicity against MDCK cells; type: cell-based, Canis lupus familiaris; details: dog, MDCK cells; read-out: LC50 (the source's name)
Mus musculus = test: Acute toxicity in iv dosed BALB/c mouse assessed as mortality administered as single dose after 4 days; type: organism-based; details: in vivo, 96 h
Procedure, shortened: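 Male BALB/c mice, […] (18-20 g), 12 h light/dark cycle at 20-22 °C, food and water ad libitum. Single intravenous tail-vein injection of 150 µL of drug in PBS (pH 7), 8 animals per concentration. Appearance, behaviour and mortality were monitored for 4 days, and LD50 was derived by the Reed and Muench method.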

Escherichia coli [10] = test: Antibacterial activity against Escherichia coli R477-100 by double-microdilution method; type: functional
[11] = Ototoxicity in mouse organ of Corti cochlear explants assessed as inner hair cell loss at 0.1 mM by F-actin staining; type: toxicity; details: 100 µM
Procedure, shortened: (§5)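 Cochlea dissected from postnatal day 3 mice; organ of Corti/spiral ganglion flat preparation cultured serum-free (BME, supplement, 1% BSA, 2 mM glutamine, glucose, penicillin) at 37°C, 5% CO2, 24 h before medium swapped for drug-containing medium. Fixed in 4% paraformaldehyde, permeabilized with Triton X-100, blocked with goat serum, F-actin stained with fluorescent phalloidin; basal segments examined.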

[12] = Ototoxicity in mouse organ of Corti cochlear explants assessed as outer hair cell loss at 0.1 mM by F-actin staining; type: toxicity; details: 100 µM; procedure, shortened: as §5
[13] = Ototoxicity in mouse organ of Corti cochlear explants assessed as inner hair cell loss at 1 mM by F-actin staining; type: toxicity; details: 1000 µM; procedure, shortened: as §5
[14] = Ototoxicity in mouse organ of Corti cochlear explants assessed as inner hair cell loss at 0.2 mM by F-actin staining; type: toxicity; details: 200 µM; procedure, shortened: as §5
[15] = Ototoxicity in mouse organ of Corti cochlear explants assessed as outer hair cell loss at 0.2 mM by F-actin staining; type: toxicity; details: 200 µM; procedure, shortened: as §5
Ribosomal RNA A-site [16] = test: Binding affinity to human cytoplasmic ribosomal RNA A-site assessed as thermal stability at compound/RNA ratio of 5 by UV melting profile method; type: nucleic-acid assay; procedure, shortened: as §1
Escherichia coli [17] = test: Inhibition of protein translation in Escherichia coli by coupled transcription/translation assay; type: functional
[18] = Ototoxicity in mouse organ of Corti cochlear explants assessed as outer hair cell loss at 1 mM by F-actin staining; type: toxicity; details: 1000 µM; procedure, shortened: as §5
Nucleic Acid [19] = test: Suppression of PCDH15 R245X nonsense mutant cDNA translation in TNT rabbit reticulocyte lysate transcription translation system at 25 to 100 uM at 30 degC after 90 mins by luciferase reporter gene assay; procedure, shortened: as §2
Nucleic Acid [20] = test: Suppression of IDUA W402X nonsense mutant cDNA translation in TNT rabbit reticulocyte lysate transcription translation system at 25 to 100 uM at 30 degC after 90 mins by luciferase reporter gene assay; procedure, shortened: as §2
Nucleic Acid [21] = test: Suppression of PCDH15 R3X nonsense mutant cDNA translation in african green monkey COS7 cells at 1 mg/mL; type: cell-based; details: COS-7
Procedure, shortened: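 Dual luciferase reporter carrying PCDH15-R3X transfected into COS-7 cells by lipofection. Compound added 5 h post-transfection. Luciferase activity measured with a dual luciferase assay system, and readthrough calculated by a previously described method.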

HEK293 = test: as §3; type: cell-based; details: human, hek293; read-out: LC50 (the source's name)
MDCK = test: as §4; type: cell-based, Canis lupus familiaris; details: dog, mdck; read-out: LC50 (the source's name)
Nucleic Acid [22] = test: Suppression of PCDH15 R3X nonsense mutant cDNA translation in african green monkey COS7 cells at 0.5 mg/mL; type: cell-based; details: COS-7
Procedure, shortened: (§6)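 COS-7 cells were lipofected with the dual luciferase construct carrying PCDH15 R3X, and drugs were added 5 h after transfection at varying concentrations. Maximal doses were set from LC50 in COS-7 cells to keep cell viability above 80%. Stop-codon readthrough was read by dual luciferase assay and calculated by a previously described method.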

Nucleic Acid [23] = test: Suppression of PCDH15 R3X nonsense mutant cDNA translation in african green monkey COS7 cells at 0.25 mg/mL; type: cell-based; details: COS-7; procedure, shortened: as §6

| Compound | Activity (Nucleic Acid [2]) [%] | Activity (Nucleic Acid [3]) [%] | Activity (Nucleic Acid [4]) [%] | Activity (Nucleic Acid [5]) [%] | Activity (Nucleic Acid [6]) [%] | CC50 [7] [mM] | CC50 ([8]; COS7 cells) [mM] | CC50 [9] [mM] | LD50 (Mus musculus) [mg/kg] | MIC (Escherichia coli [10]) [µM] | Activity [11] | Activity [12] | Activity [13] | Activity [14] | Activity [15] | ΔTm (Ribosomal RNA A-site [16]) [°C] | IC50 (Escherichia coli [17]; Escherichia coli) [nM] | Activity [18] | Activity (Nucleic Acid [19]) [%] | Activity (Nucleic Acid [20]) [%] | also measured |
| --- | --- | --- | --- | --- | --- | --- | --- | --- | --- | --- | --- | --- | --- | --- | --- | --- | --- | --- | --- | --- | --- |
| NC[C@H]1O[C@@H](O[C@@H]2[C@@H](O)[C@H](N)C[C@H](N)[C@H]2O[C@H]2O[C@H](CO)[C@@H](O)[C@H](O)[C@H]2N)[C@H](O)[C@@H]1O | 30 | 30 | 30 | 30 | 30 | 7.4 | 10.8 | 11.5 | 240 | 790 (≈ 359 µg/mL) | Non-toxic | Non-toxic | Non-toxic | Toxic | Toxic | 4.5 | 415 | Non-toxic | 30 | 30 | Ka (Ribosomal RNA A-site [1]): 4.7 ×10³ /M; Activity (Nucleic Acid [21]): 2.75% |
| NCC[C@H](O)C(=O)N[C@@H]1C[C@H](N)[C@@H](O[C@H]2O[C@H](CO)[C@@H](O)[C@H](O)[C@H]2N)[C@H](O[C@@H]2O[C@H](CN)[C@@H](O)[C@H]2O)[C@H]1O | 50 | 50 | 50 | 50 | 50 | – | – | – | 500 | 588 (≈ 327 µg/mL) | Non-toxic | Non-toxic | Non-toxic | Toxic | Toxic | 9.7 | 159 | Non-toxic | 50 | 50 | CC50 (HEK293): 2.8 mM; CC50 ([8]; cos-7): 9.3 mM; CC50 (MDCK): 3.3 mM; Activity (Nucleic Acid [21]): 5.25% |
| NC[C@@H]1O[C@H](O[C@H]2[C@@H](O)[C@H](O[C@@H]3[C@@H](O)[C@H](N)C[C@H](N)[C@H]3O[C@H]3O[C@H](CO)[C@@H](O)[C@H](O)[C@H]3N)O[C@@H]2CO)[C@H](N)[C@@H](O)[C@@H]1O [PAROMOMYCIN] | 40 | 40 | 40 | 40 | 40 | 1.2 | 1.4 | 1.5 | 80 | 22 (≈ 13.5 µg/mL) | – | – | – | – | – | – | 56 | – | 40 | 40 | Activity (Nucleic Acid [22]): 1.62% |
| GENTAMICIN [listing 1 of 2 here] | 50 | 50 | 50 | 50 | 50 | – | – | – | – | 6 | – | – | – | – | – | – | – | – | 50 | 50 | Activity (Nucleic Acid [23]): 1.86% |
| GENTAMICIN [listing 2 of 2 here] | – | – | – | – | – | – | – | – | 60 | – | – | – | – | – | – | – | – | – | – | – | CC50 (HEK293): 1.1 mM; CC50 ([8]; cos-7): 0.75 mM; CC50 (MDCK): 0.78 mM; IC50 (Escherichia coli [17]): 20 nM |
